We go through 30 compounds from ChEMBL document CHEMBL1165928, “Synthesis and structure-activity relationships of 2-acylamino-4,6-diphenylpyridine derivatives as novel antagonists of GPR54” (Bioorg Med Chem, 2010).

pIC50: −log10 of the molar value.

Assay [1] concerns the target T1, KiSS-1 receptor (Homo sapiens, UniProt Q969F8). Kind of assay: Displacement of [125I]metastin(40-54) from human GPR54 receptor expressed in CHO cells after 60 mins by scintillation counting. The assay is classed as cell-based. The essentials: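 Membranes came from CHO h175-KB34 cells stably expressing human GPR54, harvested at ≤50% confluency, homogenized with protease inhibitors, pelleted and stored at −80 °C. Binding used 135 pM 125I-metastin(40-54) in pH 7.4 Tris/Mg acetate/EGTA buffer with 1 mg/ml BSA, 60 min at 25 °C. Samples were filtered on 0.3% PEI-treated GF/C plates, washed three times, and filter radioactivity was counted.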
(Displacement assays read how much labelled ligand stays bound in the presence of the test substance.)

For assay [2], the target named is T1, KiSS-1 receptor. Kind of assay: Antagonist activity at human GPR54 receptor expressed in CHO cells assessed as inhibition of metastin(40-54)-induced intracellular calcium mobilization by FLIPR assay. Type of assay: functional, cell-based. The essentials: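 Human GPR54 cell lines h175-KB33 and h175-16 were plated at 30,000 cells/well and cultured overnight. They were loaded 60 min at 37 °C with Fluo-3AM, 1.25 mM probenecid and 0.04% Pluronic F-127 in pH 7.4 Hepes salt buffer with 0.1% BSA, then washed. Ca2+ was read by FLIPR. Agonist was metastin(40-54) at 30 nM (h175-KB33) or 100 pM (h175-16).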
Background: Calcium flux is commonly read through the fluorescence of an indicator in the cells.

The target in assay [3] is T1, KiSS-1 receptor. Particulars: CHO, 10 uM.

T1 sequence (Q969F8 whole entry): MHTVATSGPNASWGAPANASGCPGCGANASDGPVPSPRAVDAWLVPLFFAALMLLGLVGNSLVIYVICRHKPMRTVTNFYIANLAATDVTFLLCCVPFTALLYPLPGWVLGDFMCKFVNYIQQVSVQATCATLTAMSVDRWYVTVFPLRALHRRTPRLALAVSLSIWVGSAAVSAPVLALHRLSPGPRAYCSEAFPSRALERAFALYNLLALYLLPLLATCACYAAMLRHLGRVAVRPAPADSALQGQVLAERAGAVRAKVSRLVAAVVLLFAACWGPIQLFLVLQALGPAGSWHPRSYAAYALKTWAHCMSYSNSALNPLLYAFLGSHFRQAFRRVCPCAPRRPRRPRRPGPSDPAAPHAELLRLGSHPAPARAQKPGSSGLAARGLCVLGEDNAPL

Turning to `N#Cc1c(-c2cccc(NC(=O)CN)c2)cc(-c2ccccc2O)nc1NC(=O)c1cccs1`, the values for the pIC50 in assay [1] and in assay [2] were 7.29 and 5.55, respectively.
For the compound `CC(C)(CN)CNC(=O)c1cccc(-c2cc(-c3ccc(F)cc3O)nc(NC(=O)c3ccco3)c2C#N)c1`, the pIC50 in assay [1] was 7.96; in assay [2], 5.60.
With `N#Cc1c(-c2cccc(CO)c2)cc(-c2ccccc2O)nc1NC(=O)c1cccs1`, the pIC50 in assay [1] was 5.82. Also, the inhibition in assay [3] came to 58%.
Regarding `N#Cc1c(-c2cccc(NC(=O)CCN)c2)cc(-c2ccc(F)cc2O)nc1NC(=O)c1ccco1`, the pIC50 in assay [1] is 8.43; in assay [2], 6.34.
For the compound `COc1ccc(O)c(-c2cc(-c3cccc(NC(=O)CCN)c3)c(C#N)c(NC(=O)c3cccs3)n2)c1`, in assay [1], the pIC50 was 6.32.
As to `Cc1ccc(-c2cc(-c3cccc(NC(=O)CCN)c3)c(C#N)c(NC(=O)c3cccs3)n2)c(O)c1`, the pIC50 in assay [1] is 7.92; in assay [2], 6.04.
`N#Cc1c(-c2ccccc2C(=O)NCCN)cc(-c2ccccc2O)nc1NC(=O)c1cccs1`: the pIC50 in assay [1] was 4.48.
Consider `N#Cc1c(-c2cccc(NC(=O)CCN)c2)cc(-c2ccc(F)cc2O)nc1NC(=O)c1cccs1`, for which the figures for the pIC50 in assay [1] and in assay [2] were 8.13 and 5.44, respectively.
`Cc1c(-c2ccccc2O)nc(NC(=O)c2ccco2)c(C#N)c1-c1cccc(NC(=O)CCN)c1` had a pIC50 in assay [1] of 5.92.
`N#Cc1c(-c2cccc(N)c2)cc(-c2ccccc2O)nc1NC(=O)c1cccs1` gave a pIC50 in assay [1] of 5.68.
On to `N#Cc1c(-c2cccc(NC(=O)CCCN)c2)cc(-c2ccccc2O)nc1NC(=O)c1cccs1`, for which the pIC50 was 7.47 in assay [1] and 5.85 in assay [2].
With `N#Cc1c(-c2cccc(NC(=O)CCN)c2)cc(-c2cc(Cl)ccc2O)nc1NC(=O)c1cccs1`, the pIC50 in assay [1] was 6.31.
Regarding `N#Cc1c(-c2cccc(NC(=O)CCN)c2)cc(-c2ccc(Br)cc2O)nc1NC(=O)c1cccs1`, the pIC50 in assay [1] is 7.72; in assay [2], 5.20.
With `CC(C)(CN)NC(=O)c1cccc(-c2cc(-c3ccccc3O)nc(NC(=O)c3ccco3)c2C#N)c1`, in assay [1], the pIC50 is 7.82.
With `COc1ccc(C(=O)Nc2nc(-c3ccccc3O)cc(-c3cccc(C(=O)NC(C)(C)CN)c3)c2C#N)cc1`, the pIC50 in assay [1] is 7.49.
Still for that read-out and setting: with `N#Cc1c(-c2ccc(C(=O)NCCN)cc2)cc(-c2ccccc2O)nc1NC(=O)c1cccs1` the figure was 6.92.
As for `N#Cc1c(-c2cccc(C(=O)NCCN)c2)cc(-c2ccc(F)cc2O)nc1NC(=O)c1ccco1`, the pIC50 in assay [1] is 8.10; in assay [2] it was 6.18.
Turning to `N#Cc1c(-c2cccc(NC(=O)CCN)c2)cc(-c2ccccc2O)nc1NC(=O)c1cccs1`, the pIC50 in assay [1] was 7.68; in assay [2], 5.96.
With `N#Cc1c(-c2cccc(NC(=O)CCN)c2)cc(-c2ccccc2O)nc1NC(=O)c1ccccc1`, the pIC50 in assay [1] is 7.29; in assay [2], 4.62.
As to `N#Cc1c(-c2cccc(CN)c2)cc(-c2ccccc2O)nc1NC(=O)c1cccs1`, the negative logarithm of the IC50 (pIC50) in assay [1] was 6.24.
On the same count and under the same terms, with `N#Cc1c(-c2cccc(NC(=O)CCN)c2)cc(-c2ccccc2N)nc1NC(=O)c1ccccc1` the figure was 6.05; with `COc1ccc(C(=O)Nc2nc(-c3ccccc3O)cc(-c3cccc(C(=O)NCCN)c3)c2C#N)cc1`, 7.51.
The same measure, in the same setting: under `COc1ccc(-c2cc(-c3cccc(NC(=O)CCN)c3)c(C#N)c(NC(=O)c3ccccc3)n2)c(O)c1` stands 6.92; under `N#Cc1c(-c2cccc(C(=O)O)c2)cc(-c2ccccc2O)nc1NC(=O)c1cccs1`, 5.00.
On the same count and under the same terms, under `N#Cc1c(-c2cccc(C(=O)NCCN)c2)cc(-c2ccccc2O)nc1NC(=O)c1ccco1` stands 7.85.
Take `N#Cc1c(-c2cccc(C(=O)NCCN)c2)cc(-c2ccccc2O)nc1NC(=O)c1cccs1`: the pIC50 in assay [1] is 7.35; in assay [2] it was 5.29.
For `N#Cc1c(-c2cccc(NC(=O)CCN)c2)cc(-c2ccc(Cl)cc2O)nc1NC(=O)c1cccs1` the same measures were 8.01 and 5.39.
Take `COc1ccccc1-c1cc(-c2cccc(N)c2)c(C#N)c(NC(=O)c2cccs2)n1`: the pIC50 in assay [1] is below 4.52.
For `COc1ccccc1C(=O)Nc1nc(-c2ccccc2O)cc(-c2cccc(C(=O)NC(C)(C)CN)c2)c1C#N`, in assay [1], the pIC50 is 7.49.
`COc1ccccc1C(=O)Nc1nc(-c2ccccc2O)cc(-c2cccc(C(=O)NCCN)c2)c1C#N` showed a pIC50 in assay [1] of 7.35.

What is called pIC50 is the negative decadic logarithm of the IC50, by convention in mol/L. The term inhibition denotes how much of the control response was suppressed. A higher inhibition goes with a strong effect.
